{"source": "paper PMC6490184", "about": "(ACS infectious diseases, 2019)", "key": {"[1]": {"test_system": "tetracycline destructase enzymes Tet(50), Tet(X), and Tet(X)_3", "assay_type": "biochemical", "outline": "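Enzymes expressed from pET28b(+) in E. coli BL21-Star (DE3) and Ni-NTA purified. Reactions in 100 mM TAPS pH 8.5 held 504 μM NADPH, 5.04 mM MgCl2, 25.3 μM tetracycline substrate, 0.4 μM enzyme and graded inhibitor, in triplicate. Absorbance at 380 or 400 nm was followed for 4 min. Initial velocities were plotted against log[inhibitor] and fitted by nonlinear regression for IC50. Controls: no-enzyme, no-inhibitor, no-substrate.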"}, "[2]": {"test": "Non-enzymatic stability on storage and in solution", "assay_type": "physicochemical", "conditions": "extended solution times (overnight), LCMS"}, "[3]": {"test_system": "E. coli expressing tetracycline destructase enzymes", "test": "Checkerboard whole cell inhibition assay", "assay_type": "cell-based", "conditions": "co-administered with tetracycline antibiotics"}, "Tet(X) [4]": {"molecular_target": "T1, Tet(X) (Bacteroides thetaiotaomicron, UniProt Q93L51)", "test": "In vitro inhibition of Tet", "assay_type": "biochemical"}, "Tet(50) [5]": {"molecular_target": "T2, Tet(50) (Unknown prokaryotic organism, UniProt A0A059WYP6)", "test": "Exposure of aDem to Tet", "assay_type": "biochemical", "conditions": "Tet(50) with NADPH, no tetracycline, LCMS"}, "Tet(50) [6]": {"molecular_target": "T2, Tet(50)", "test": "In vitro inhibition of Tet", "assay_type": "biochemical", "conditions": "degradation of tetracycline antibiotics by soil-derived Tet(50)", "outline": "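Ni-NTA-purified enzyme, dialysed into 50 mM K2HPO4 pH 8.0, 150 mM NaCl, 1 mM DTT. A380 or A400 followed continuously for 4 min. No-enzyme control was set to 1 × 10^15 inhibitor, no-inhibitor control to 1 × 10^−15. No-substrate controls were also run.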"}, "Tet(X) [7]": {"molecular_target": "T1, Tet(X)", "test": "Tet", "assay_type": "biochemical", "conditions": "decrease in 440 nm absorption band and extracted mass (LCMS)"}, "[8]": {"test_system": "E. coli expressing Tet(X)", "test": "Whole cell resistance of E. coli expressing Tet", "assay_type": "cell-based"}, "[9]": {"conditions": "apparent IC50, Tet(X)-mediated degradation of tigecycline"}}, "note": "“Also recorded” adds a separate entry of the source. Counter-ions that a name gives are not always drawn. Like-named read-outs stand apart in the source and are kept apart here.", "data": [{"smiles": "Cc1c2c(c(O)c3c(O)ccc(I)c13)C(=O)[C@]1(O)C(=O)C(C(N)=O)=C(O)[C@@H](N(C)C)[C@@H]1C2.Cl", "note": "[7-I-aTc, (4S,4aS,12aS)-4-(dimethylamino)-3,10,11,12a-tetrahydroxy-7-iodo-6-methyl-1,12-dioxo-1,4,4a,5,12,12a-hexahydrotetracene-2-carboxamide hydrochloride]", "values": [{"measurement": "in vitro destructase inhibitory activity", "setting": "[1]", "value": "potent in vitro destructase inhibitory activity"}, {"measurement": "non-enzymatic degradation in solution", "setting": "[2]", "value": "non-enzymatic degradation of 7-I-aTc in solution was observed; also recorded: some non-enzymatic degradation"}, {"measurement": "whole cell inhibition / rescue of tetracycline activity", "setting": "[3]", "value": "limited activity; also recorded: no inhibitory activity"}]}, {"smiles": "Cc1c2c(c(O)c3c(O)c(Br)ccc13)C(=O)[C@]1(O)C(=O)C(C(N)=O)=C(O)[C@@H](N(C)C)[C@@H]1C2.Cl", "note": "[9-Br-aTc, (4S,4aS,12aS)-9-bromo-4-(dimethylamino)-3,10,11,12a-tetrahydroxy-6-methyl-1,12-dioxo-1,4,4a,5,12,12a-hexahydrotetracene-2-carboxamide hydrochloride]", "values": [{"measurement": "in vitro destructase inhibitory activity", "setting": "[1]", "value": "potent in vitro destructase inhibitory activity"}, {"measurement": "non-enzymatic degradation in solution", "setting": "[2]", "value": "some non-enzymatic degradation"}, {"measurement": "whole cell inhibition / rescue of tetracycline activity", "setting": "[3]", "value": "limited activity"}]}, {"smiles": "Cc1c2c(c(O)c3c(O)ccc(Cl)c13)C(=O)[C@]1(O)C(=O)C(C(N)=O)=C(O)[C@@H](N(C)C)[C@@H]1C2", "note": "[aCTc, (4S,4aS,12aS)-7-chloro-4-(dimethylamino)-3,10,11,12a-tetrahydroxy-6-methyl-1,12-dioxo-1,4,4a,5,12,12a-hexahydrotetracene-2-carboxamide hydrochloride]", "values": [{"measurement": "IC50", "setting": "Tet(X) [4]; [9]", "value": "400 to 1500", "unit": "nM"}]}, {"smiles": "CN(C)[C@@H]1C(O)=C(C(N)=O)C(=O)[C@@]2(O)C(=O)c3c(cc4c(Cl)ccc(O)c4c3O)C[C@@H]12.Cl", "note": "[aDem, (4S,4aS,12aS)-7-chloro-4-(dimethylamino)-3,10,11,12a-tetrahydroxy-1,12-dioxo-1,4,4a,5,12,12a-hexahydrotetracene-2-carboxamide hydrochloride]", "values": [{"measurement": "IC50", "setting": "Tet(X) [4]; apparent IC50, Tet(X)-mediated degradation of tetracycline antibiotics (tetracycline, demeclocycline)", "value": "1000 to 4000", "unit": "nM"}, {"measurement": "IC50", "setting": "Tet(X) [4]; [9]", "value": "400 to 1500", "unit": "nM"}, {"measurement": "whole cell inhibition / rescue of tetracycline activity", "setting": "[3]", "value": "rescues tetracycline activity"}, {"measurement": "decrease in extracted mass over time", "setting": "Tet(50) [5]", "value": "no measurable decrease"}, {"measurement": "in vitro inhibitory activity against enzymatic degradation by Tet(50)", "setting": "Tet(50) [6]", "value": "performed poorly"}, {"measurement": "in vitro inhibitory activity against enzymatic degradation by Tet(50)", "setting": "Tet(50) [6]; listed as 7", "value": "poor in vitro inhibitory activity"}]}, {"smiles": "Cc1c2c(c(O)c3c(O)cccc13)C(=O)[C@]1(O)C(=O)C(C(N)=O)=C(O)[C@@H](N(C)C)[C@@H]1C2", "note": "[aTc, anhydrotetracycline, reference compound]", "values": [{"measurement": "enzymatic degradation by Tet(X)", "setting": "Tet(X) [7]", "value": "substrate for Tet(X)"}, {"measurement": "inhibition model", "setting": "[1]; Lineweaver-Burk plots, degradation of tetracycline", "value": "mixed competitive/non-competitive inhibition model"}, {"measurement": "IC50", "setting": "Tet(X) [4]", "value": "400 to 1500", "unit": "nM"}, {"measurement": "whole cell inhibition / rescue of tetracycline activity", "setting": "[3]", "value": "performs well"}]}, {"smiles": "CN(C)c1cc(NC(=O)CNC(C)(C)C)c(O)c2c1C[C@H]1C[C@H]3[C@H](N(C)C)C(O)=C(C(N)=O)C(=O)[C@@]3(O)C(O)=C1C2=O", "note": "[tigecycline]", "values": [{"measurement": "resistance, increase over empty vector controls", "setting": "[8]", "value": 2, "unit": "fold"}]}]}
